Our source for the IC50, Ki and Ratio IC50 values is ChEMBL document CHEMBL1140905.

In assay [1] the test system is Staphylococcus aureus. The assay is described as follows: Inhibition of staphyloxanthin biosynthesis in Staphylococcus aureus Pig1 isolate after 72 hrs. The assay is classed as functional, organism-based. The note with it: PIG1, 72 h. The gist of the method: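 Wild-type clinical isolate Pig1 grown in THB (1 mL) with serially diluted compounds, 37 °C, 72 h, in duplicate. Cells centrifuged and washed twice with PBS. Pigment extracted with methanol, OD read at 450 nm. IC50 from dose-response fit of OD data.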

In assay [2] the target is T1, 4,4'-diapophytoene synthase (Staphylococcus aureus, UniProt A9JQL9).
T1 sequence (A9JQL9 whole entry): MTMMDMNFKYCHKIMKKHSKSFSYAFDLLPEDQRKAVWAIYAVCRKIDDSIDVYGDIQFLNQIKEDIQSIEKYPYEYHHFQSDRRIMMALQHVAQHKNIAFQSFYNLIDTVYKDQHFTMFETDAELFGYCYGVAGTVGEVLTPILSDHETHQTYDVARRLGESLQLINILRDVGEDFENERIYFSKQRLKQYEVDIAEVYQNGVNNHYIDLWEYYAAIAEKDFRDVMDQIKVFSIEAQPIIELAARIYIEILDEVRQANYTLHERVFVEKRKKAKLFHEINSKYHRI
Description: Inhibition of Staphylococcus aureus dehydrosqualene synthase expressed in Escherichia coli BL21 (DE3) cells by continuous spectrophotometric assay. Put shortly:
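His-tagged S. aureus CrtM, Ni-NTA purified after IPTG induction (1 mM, 4 h). Compounds preincubated with 2 μg CrtM for 30 min at 20 °C. Phosphate release followed by continuous spectrophotometric coupled assay. IC50 from dose-response fit; Ki derived from IC50 and reported Km.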

The subject of assay [3] is BL21-DE3. Description: Selectivity ratio of IC50 for human squalene synthase to IC50 for Staphylococcus aureus dehydrosqualene synthase expressed in Escherichia coli BL21 (DE3) cells.
For assay [4], the system named is BL21-DE3. The assay is described as follows: Selectivity ratio of IC50 for human squalene synthase to IC50 for Staphylococcus aureus dehydrosqualene synthase expressed in Escherichia coli BL21 (DE3) cells assessed as relative selectivity relative to potassium 4-(3-phenoxyphenyl)-1-phosphonatobutane-1-sulfonate.
Assay [5] concerns the target T2, Squalene synthase (Homo sapiens, UniProt P37268).
T2 sequence (P37268 whole entry): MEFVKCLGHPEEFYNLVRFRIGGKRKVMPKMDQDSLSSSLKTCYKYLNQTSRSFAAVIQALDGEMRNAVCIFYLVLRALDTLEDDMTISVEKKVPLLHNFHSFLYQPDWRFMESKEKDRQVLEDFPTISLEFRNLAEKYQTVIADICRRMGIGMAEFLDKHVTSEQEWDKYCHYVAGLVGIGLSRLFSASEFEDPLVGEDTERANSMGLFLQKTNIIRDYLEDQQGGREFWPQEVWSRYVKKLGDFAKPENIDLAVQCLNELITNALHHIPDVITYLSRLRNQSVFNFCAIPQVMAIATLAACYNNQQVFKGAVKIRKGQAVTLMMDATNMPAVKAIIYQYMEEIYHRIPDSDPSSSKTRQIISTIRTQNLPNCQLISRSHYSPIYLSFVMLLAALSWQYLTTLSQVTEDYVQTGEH
Description: Inhibition of human recombinant squalene synthase expressed in Escherichia coli BL21 (DE3) cells assessed as formation of 1,10-dioic acid metabolite by liquid scintillation.

The pIC50 is the negative decadic logarithm of the IC50, by convention in mol/L. What is called pKi is −log10 of the Ki, conventionally taken in molar units. A low value points to a large Ki.

pIC50, pKi: −log10 of the molar value.

`O=P(O)(O)C(CCCc1cccc(Oc2ccc(Cl)cc2)c1)S(=O)(=O)O` (stereo not given): the negative-log IC50 (pIC50) in assay [1] is 7.41; in assay [2], 5.60.
Consider `Cc1ccc(-c2ccc(CCCC(P(=O)(O)O)S(=O)(=O)O)cc2)cc1` (stereo not given), for which, in assay [1], the pIC50 is 6.74.
`O=P(O)(O)C(CCCc1cccc(Cc2ccccc2)c1)S(=O)(=O)O` (stereo not given): in assay [1], the pIC50 was 6.77.
Turning to `O=P(O)(O)C(CCCc1cccc(Oc2ccc3occc3c2)c1)S(=O)(=O)O` (stereo not given), the negative-log IC50 (pIC50) in assay [1] is 7.82; in assay [2], 5.68.
In assay [1], `O=P(O)(O)C(CCCc1ccc(-c2ccc(F)cc2F)cc1)S(=O)(=O)O` (stereo not given) had a pIC50 of 6.74.
With `O=P(O)(O)C(CCCc1cccc(Oc2ccc(F)c(F)c2)c1)S(=O)(=O)O` (stereo not given), the negative logarithm of the IC50 (pIC50) in assay [1] was 6.96; in assay [2], 5.77.
For `O=P(O)(O)C(CCCc1cccc(Oc2ccc(Cc3ccccc3)cc2)c1)S(=O)(=O)O` (stereo not given), the negative logarithm of the IC50 (pIC50) in assay [1] is 7.31.
`O=P(O)(O)C(CCCc1cccc(Oc2ccc(C(F)(F)F)cc2)c1)S(=O)(=O)O` (stereo not given) gave a pIC50 in assay [1] of 7.40.
`CCCc1ccc(Oc2cccc(CCCC(P(=O)(O)O)S(=O)(=O)O)c2)cc1` (stereo not given) gave a negative logarithm of the IC50 (pIC50) in assay [1] of 7.03. In addition, the negative logarithm of the Ki (pKi) in assay [2] is 8.30.
Consider `O=P(O)(O)C(CCCc1cccc(Oc2ccccc2Cc2ccccc2)c1)S(=O)(=O)O` (stereo not given), for which, in assay [1], the negative logarithm of the IC50 (pIC50) is 7.72.
`O=P(O)(O)C(CCCc1ccc(-c2ccccc2)cc1)S(=O)(=O)O` (stereo not given) had a negative-log IC50 (pIC50) in assay [1] of 6.46.
In the case of `O=P(O)(O)C(Cc1cccc(Oc2ccccc2)c1)S(=O)(=O)O` (stereo not given), the values for the Ratio IC50 in assay [3] and in assay [4] were 0.0022 and 0.8, respectively. The pIC50 in assay [1] was 4.47.
Regarding `CCn1c2ccccc2c2cc(CCCC(P(=O)(O)O)S(=O)(=O)O)ccc21` (stereo not given), the pIC50 in assay [1] was 3.58.
Regarding `O=P(O)(O)C(CCCc1cccc(Oc2cc(Cl)cc(Cl)c2)c1)S(=O)(=O)O` (stereo not given), the negative logarithm of the IC50 (pIC50) is 7.29 in assay [1] and 5.20 in assay [2].
As to `CP(=O)(O)C(CCCc1ccc(-c2ccccc2)cc1)P(=O)(O)O` (stereo not given), the Ratio IC50 in assay [3] was 0.014; in assay [4], 4.7. Besides, the figures for the pIC50 in assay [5], in assay [1] and in assay [2] were 7.14, 5.85 and 5.27, respectively.
Regarding `O=P(O)(O)C(CCCc1ccc(-c2ccc(C(F)(F)F)cc2)cc1)P(=O)(O)O`, the Ratio IC50 in assay [3] is 0.014; in assay [4], 4.8. The negative logarithm of the IC50 (pIC50) in assay [1] was 5.96. Besides, the pKi in assay [2] was 9.30.
On to `O=P(O)(O)C(CCCc1cccc(Oc2ccc(Oc3ccccc3)cc2)c1)S(=O)(=O)O` (stereo not given), for which the pIC50 in assay [1] is 7.00.
For `O=P(O)(O)C(CCCc1cccc(Oc2ccc(-c3ccco3)cc2)c1)S(=O)(=O)O` (stereo not given), the negative-log IC50 (pIC50) in assay [1] is 5.96; in assay [2], 4.58.
Compound `O=P(O)(O)C(CCCc1ccc(-c2ccccc2)cc1)P(=O)(O)O` gave a pIC50 in assay [1] of 5.66. In assay [2], this compound gave a pKi of 9.00.
`O=P(O)(O)C(CCCc1cccc(Oc2ccccc2F)c1)S(=O)(=O)O` (stereo not given): the results for the negative-log IC50 (pIC50) in assay [1] and in assay [2] were 6.29 and 5.16, respectively.
The like results for `O=P(O)(O)[C@@H](CCCc1cccc(Oc2ccccc2)c1)S(=O)(=O)O` were, in that order, 6.51 and 4.32.
Consider `O=P(O)(O)C(CCCc1cccc(Oc2ccc(O)cc2)c1)S(=O)(=O)O` (stereo not given), for which the pIC50 in assay [1] is 5.17.
As for `O=P(O)(O)C(CCCc1cccc(Oc2ccc(F)cc2)c1)S(=O)(=O)O` (stereo not given), in assay [1], the pIC50 was 7.28. The same compound gave a pKi in assay [2] of 8.30.
In assay [1], `CCCCc1ccc(-c2ccc(CCCC(P(=O)(O)O)S(=O)(=O)O)cc2)cc1` (stereo not given) gave a pIC50 of 6.80.
The same measure, in the same setting: then `O=P(O)(O)C(CCCc1cccc(Oc2ccccc2)c1)S(=O)(=O)O` (racemic), with 6.96.
For the compound `O=P(O)(O)C(CCCc1cc(Oc2ccc(F)cc2)ccc1F)S(=O)(=O)O` (stereo not given), the negative logarithm of the IC50 (pIC50) in assay [1] is 7.23; in assay [2], 5.68.
As for `O=P(O)(O)C(CCCc1ccc(Oc2ccccc2)cc1)S(=O)(=O)O` (stereo not given), in assay [1], the negative logarithm of the IC50 (pIC50) was 6.72.
In assay [1], `CCCOc1cccc(-c2ccc(CCCC(P(=O)(O)O)S(=O)(=O)O)cc2)c1` (stereo not given) had a negative logarithm of the IC50 (pIC50) of 6.31.
On the same count and under the same terms, then `CC(C)(C)c1ccc(Oc2cccc(CCCC(P(=O)(O)O)S(=O)(=O)O)c2)cc1` (stereo not given), with 7.68.
For the compound `O=P(O)(O)C(CCCc1cccc(Oc2cccc(F)c2)c1)S(=O)(=O)O` (stereo not given), the figures for the pIC50 in assay [1] and in assay [2] were 6.66 and 5.66, respectively.
In the case of `O=P(O)(O)C(CCCc1cccc(Oc2cc(F)cc(F)c2)c1)S(=O)(=O)O` (stereo not given), the pIC50 in assay [1] is 7.82; in assay [2], 5.34.
With `O=P(O)(O)[C@H](CCCc1cccc(Oc2ccccc2)c1)S(=O)(=O)O`, the negative-log IC50 (pIC50) in assay [1] is 7.30.
`O=P(O)(O)C(CCCc1cccc(Oc2cccc(C(F)(F)F)c2)c1)S(=O)(=O)O` (stereo not given): the pIC50 in assay [1] is 7.13; in assay [2], 5.01.
`COc1ccc(Oc2ccc(F)cc2)cc1CCCC(P(=O)(O)O)S(=O)(=O)O` (stereo not given) showed a pIC50 in assay [1] of 4.86.
Take `O=P(O)(O)C(CCCc1cccc(Nc2ccccc2)c1)S(=O)(=O)O` (stereo not given): the pIC50 in assay [1] is 6.30.
`O=P(O)(O)C(CCCc1cccc(Oc2ccc(Cl)c(Cl)c2)c1)S(=O)(=O)O` (stereo not given): the negative-log IC50 (pIC50) in assay [1] is 7.96; in assay [2] it was 5.66.
Consider `O=P(O)(O)C(CCc1cccc(Oc2ccccc2)c1)S(=O)(=O)O` (stereo not given), for which the figures for the Ratio IC50 in assay [3] and in assay [4] were 0.0011 and 0.4, respectively. This compound also had a negative logarithm of the IC50 (pIC50) in assay [1] of 4.69.
With `O=P(O)(O)C(CCCc1cccc(Oc2ccccc2C(F)(F)F)c1)S(=O)(=O)O` (stereo not given), the pIC50 in assay [1] is 6.34; in assay [2], 4.27.
